Shown are actives, neighbours in structure and some others; about 1.8% of the full set was active somewhere.
SKN-1 block – blocks SKN-1 activity in C. elegans; 360,000 compounds, 0.49% hits; C. elegans VP596 Pgst-4::GFP/RFP ratio, acrylamide-induced, 24 h; inhibition, % at 21.8 µM;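 active means interference check ratio from 0.5 to 1.5 plus GFP to RFP signal ratio inhibition reaching or exceeding a fixed threshold, cut at about 30% in these data, passing the limit was not always enough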
MT1-MMP act inh – blocks activation of human MT1-MMP. HT1080 RFP-PRO-GFP cells, GFP/RFP ratio fluorescence, overnight; percent of plate control window, DMSO zero. GFP/RFP ratio change, % at 20 µM. 360,000 compounds, 0.061% hits. AID 651647;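 active means GFP/RFP ratio change of at least 30% with cell ATP level not reduced by more than half and red fluorescence within 50% of control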
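system = RFP-PRO-GFP reporter HT1080 cells | dosing = 20 µM single dose, 1% DMSO | timing = overnight cell settling, then overnight compound exposure, 37 °C, 5% CO2 | read-out basis = GFP/RFP fluorescence ratio | controls = DMSO and RFP-L50D-GFP cell wells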
Cneo AK release – causes C. neoformans cell lysis | lysis activity, % at 15 µM | adenylate kinase release luminescence, 4 h; normalised: neutral wells 0, clomiphene wells 100 | 360,000 compounds, 0.2% hits;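 active means mean lysis activity across replicates of at least 80%, whatever share of replicates individually reach that level; inactive means mean lysis activity below 80%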
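Material: C. neoformans cells | Amount: Yeast cell density of 5 × 10^6 cells/mL | Medium: Fresh YPD growth medium | Dosing: Single dose | Times: Static 4 h at 37 °C with compound, 1 h detection | Detection: AK luminescence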
Ecoli rRNA inh – selective bacterial rRNA inhibition in E. coli; E. coli WT GFP vs humanized-ribosome RFP mutants, fluorescence, 24 h; active compounds read low; DMSO median 0, no signal -100; GFP signal change (wild-type ribosome), % (no concentration beside the values); 350,000 compounds, 1.6% hits; AID 720706;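 active means significant combined selectivity score with lowered wild-type GFP, culture density cut under 30%, mutant RFP and density less affected; inactive means any of these conditions unmet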
iPSC survival up – hiPSC single-cell survival enhancement | ATPlite luminescence; 100% = ROCK inhibitor wells, 0% = DMSO | AID 602274 | survival enhancement, % at 20 µM | 360,000 compounds, 0.044% hits; in the data active means survival enhancement above about 18%;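 further: cells exposed to compounds for 16 hours before the ATP read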
DAGLB inh – diacylglycerol lipase beta (human) inhibition; Q8NCG7; inhibition, % at 5.17 µM; 340,000 compounds, 0.059% hits; HEK293T DAGLB membrane lysate, EnzChek fluorogenic substrate; in the data active means inhibition above about 34%;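 further: 0% = enzyme with vehicle and 100% = wells lacking enzyme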
* = called active by the depositor; · = no result given; ! = not confirmed by another sample.

SMILES	SKN-1 block	MT1-MMP act inh	Cneo AK release	Ecoli rRNA inh	iPSC survival up	DAGLB inh
CCN1/C(=C/c2ccc3cccc(C)c3[n+]2CC)Sc2ccccc21	49*	-222	1	·	-4	-19
COc1cccc(C(=O)/C=C2\Sc3ccccc3N2C)c1	2	3	-6	-28*	-2	-6
CC(=O)Nc1ccc(NC(=O)CCCSc2nc3ccccc3[nH]2)cc1	-2	0	-2	2	0	2
COc1ccccc1NC(=O)N[C@@H]1CC[C@@H](CC(=O)N2CCC(Cc3ccccc3)CC2)O[C@@H]1CO	·	·	62	-2	·	·
CCCNC(=O)/C(=C/c1cn(S(=O)(=O)N(C)C)c2ccccc12)NC(=O)c1ccc(OC)cc1	-19	2	·	-26*	-1	0
CCc1ccc(/C=C2\SC(=S)N(CCCC(=O)Nc3ccccn3)C2=O)cc1	47*	-6	·	·	-3	1
O=C(O)c1ccccc1C(=O)NCc1c(Cl)cccc1Sc1ccc(Cl)cc1	6	0	-2	-29*	0	0
C[C@@H]1CN([C@@H](C)CO)S(=O)(=O)c2ccc(/C=C/c3ccccc3)cc2O[C@H]1CN(C)C(=O)c1ccc2c(c1)OCO2	·	·	-2	·	·	·
COC(=O)C[C@H]1C[C@H]2c3cc(NS(=O)(=O)c4cccc(OC)c4)ccc3O[C@H]2[C@H](CO)O1	·	·	-2	0	·	·
COc1ccc(CCC(=O)NNC(=S)NCc2ccc(F)cc2)cc1	13	-3	·	-29*	0	-3
CC12CCC3C(CCC4CC(O)CCC43C)C1CC(O)C2 (stereo not drawn)	22	3	-4	-28*	-1	-3
CN1CCN(C(=O)c2ccc(-c3cccs3)s2)CC1	-8	1	-5	·	0	·
COc1ccc(C(=O)N2C[C@@H]3[C@H](c4ccccc42)[C@@H](CO)N3Cc2ccccc2)cc1	·	·	-9	-6	·	·
O=C1c2cccc3cccc(c23)C(=O)N1c1ccccc1Cl	-5	-1	0	-32*	1	-6
CC(=O)Nc1ccc2c(c1)C(=O)N(C)C[C@H](C)[C@H](CN(C)C(=O)NC(C)C)O2	·	·	·	3	·	·
O=C(CN1CCOCC1)N[C@@H]1CC[C@@H](CCNC(=O)C2CCC2)O[C@@H]1CO	·	·	98*	0	·	·
O=C(NCC[C@H]1CC[C@@H](NS(=O)(=O)c2ccccc2)[C@H](CO)O1)c1cc(Cl)cc(Cl)c1	·	·	0	-3	·	·
Cc1ccc(C(=O)CSC2=C(C#N)C(c3ccco3)C3=C(CC(C)(C)CC3=O)N2)cc1 (stereo not drawn)	28*	0	1	·	0	-4
CCCN1C[C@@H](C)[C@@H](OC)CN(C)C(=O)c2cc(NC(=O)c3cccc(F)c3)ccc2OC[C@@H]1C	·	·	-1	-1	·	·
Cc1ccc(C(=O)OCc2nnc(-c3ccc(Br)cc3)o2)cc1	5	-3	0	-16*	0	-18
CC(C)CN(C[C@H]1N[C@@H](CO)[C@@H]1c1ccc(-c2cncnc2)cc1)C(=O)C1CC1	·	·	·	0	·	·
O=C(N[C@@H]1CC[C@H](CCNC(=O)C2CCCCC2)O[C@H]1CO)c1ccncc1	·	·	0	0	·	·
CCCC#Cc1cnc2c(c1)C(=O)N([C@H](C)CO)C[C@@H](C)[C@@H](CN(C)C(=O)NC1CCCC1)O2	·	·	-8	7	·	·
COc1cc(/C=C(\C#N)C(N)=O)ccc1OS(=O)(=O)c1ccc(C)cc1	1	3	-1	-24*	0	-4
CS(=O)(=O)Nc1ccc2c(c1)[C@@H]1C[C@H](CC(=O)NCc3ccccc3)O[C@H](CO)[C@@H]1O2	·	·	46	2	·	·
Cc1ccccc1S(=O)(=O)N1C[C@@H](O)COC[C@H]2O[C@H](CC(=O)NCCc3ccccc3)CC[C@@H]21	·	·	-1	2	·	·
O=C1C=CC(=C(c2ccc(O)cc2)c2ccc(O)cc2)C=C1	13	-7	0	-50*!	-4	0
Cc1cc(NS(=O)(=O)c2ccc(NC(=O)c3cc(-c4cccnc4)nc4ccc(Cl)cc34)cc2)no1	37*	8	1	·	-2	1
N#CCCn1nc(Cc2cccc3ccccc23)c(C#N)c1N	8	4	1	-10	2	3
